Measured values reported in ChEMBL document CHEMBL1129950, “Structural requirements for binding of anandamide-type compounds to the brain cannabinoid receptor” (J Med Chem, 1997).

Legend:
Cannabinoid receptor 1 [1] = biological target: T1, Cannabinoid receptor 1 (Homo sapiens, UniProt P21554); assay: Binding affinity against the cannabinoid receptor
How it was run: (§1)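 Whole rat brain synaptosomal membranes (2.4-3.8 µg protein) were competed against 38-48 fmol [3H]HU-243. Drug was serially diluted in 5 mg/mL fatty-acid-free BSA. Final 1 mL held 45 mM Tris-HCl, 2.7 mM MgCl2, 0.9 mM EDTA and 0.58 mg BSA. Incubation was 30 °C, 90 min. Bound ligand was separated by centrifugation, and pellet tips were scintillation-counted. Ki came from displacement.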

Cannabinoid receptor 1 [2] = biological target: Cannabinoid receptor 1 (Rattus norvegicus, UniProt P20272); assay: In vitro binding affinity was determined against rat brain Cannabinoid receptor 1
How it was run: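 Drug was serially diluted in 5 mg/mL fatty-acid-free BSA. Final 1 mL held 45 mM Tris-HCl, 2.7 mM MgCl2, 0.9 mM EDTA and 0.58 mg BSA. Incubation was 30 °C, 90 min. Bound ligand was separated by centrifugation, and pellet tips were scintillation-counted. Ki came from displacement.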

Cannabinoid receptor 1 [3] = biological target: T1, Cannabinoid receptor 1; assay: Binding affinity against the cannabinoid receptor (expt 1); how it was run: as §1
Cannabinoid receptor 1 [4] = biological target: T1, Cannabinoid receptor 1; assay: Binding affinity against the Cannabinoid receptor 1 in the presence of PMSF (experiment 2)
Cannabinoid receptor 1 [5] = biological target: T1, Cannabinoid receptor 1; assay: Binding affinity against the cannabinoid receptor in the presence of PMSF (expt 1)
Cannabinoid receptor 1 [6] = biological target: T1, Cannabinoid receptor 1; assay: Binding affinity against the cannabinoid receptor in the presence of PMSF (expt 3)
Cannabinoid receptor 1 [7] = biological target: T1, Cannabinoid receptor 1; assay: Binding affinity against the cannabinoid receptor in the presence of PMSF
Cannabinoid receptor 1 [8] = biological target: T1, Cannabinoid receptor 1; assay: Binding affinity against the cannabinoid receptor in the presence of PMSF (experiment 2)
Cannabinoid receptor 1 [9] = biological target: T1, Cannabinoid receptor 1; assay: Binding affinity against the cloned human Cannabinoid receptor 1
Cannabinoid receptor 1 [10] = biological target: T1, Cannabinoid receptor 1; assay: Binding affinity against the cloned human Cannabinoid receptor 1; no activity

T1 sequence (P21554 whole entry): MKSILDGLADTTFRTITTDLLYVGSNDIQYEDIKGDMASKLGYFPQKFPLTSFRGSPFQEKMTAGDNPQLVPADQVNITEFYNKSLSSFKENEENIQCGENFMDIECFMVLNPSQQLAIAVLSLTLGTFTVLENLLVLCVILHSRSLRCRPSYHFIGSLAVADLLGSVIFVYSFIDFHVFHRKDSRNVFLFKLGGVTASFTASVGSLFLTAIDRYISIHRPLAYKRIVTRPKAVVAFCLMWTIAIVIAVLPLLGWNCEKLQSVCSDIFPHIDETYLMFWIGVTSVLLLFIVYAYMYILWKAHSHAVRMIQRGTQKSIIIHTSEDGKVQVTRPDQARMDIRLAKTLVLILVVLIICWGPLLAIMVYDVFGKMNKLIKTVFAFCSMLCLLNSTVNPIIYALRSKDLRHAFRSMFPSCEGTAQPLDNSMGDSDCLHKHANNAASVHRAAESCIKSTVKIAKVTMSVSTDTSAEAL
Cannabinoid receptor 1 (Rattus norvegicus, UniProt P20272), sequence (P20272 whole entry): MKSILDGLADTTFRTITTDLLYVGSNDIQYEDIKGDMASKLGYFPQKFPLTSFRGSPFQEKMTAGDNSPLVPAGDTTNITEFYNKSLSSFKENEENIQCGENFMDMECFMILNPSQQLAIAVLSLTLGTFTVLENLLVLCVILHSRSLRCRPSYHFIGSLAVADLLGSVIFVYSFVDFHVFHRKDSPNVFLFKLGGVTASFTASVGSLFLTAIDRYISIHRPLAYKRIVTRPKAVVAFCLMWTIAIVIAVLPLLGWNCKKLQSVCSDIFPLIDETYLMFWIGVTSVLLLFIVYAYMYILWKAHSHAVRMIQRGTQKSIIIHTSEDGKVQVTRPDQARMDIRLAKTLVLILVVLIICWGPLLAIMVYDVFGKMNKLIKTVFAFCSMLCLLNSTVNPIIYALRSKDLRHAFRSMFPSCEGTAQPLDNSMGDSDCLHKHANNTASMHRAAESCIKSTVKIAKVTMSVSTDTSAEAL

Row | Compound | Ki (Cannabinoid receptor 1 [2]; read-out: Ki) [nM] | further results
1 | CCCCC/C=C\C/C=C\C/C=C\CCCCCCC(=O)NCCO |  | Ki (Cannabinoid receptor 1 [1]): 598 nM
2 | CCCCC/C=C\C/C=C\CCCCCCCCCC(=O)NCCO | 1500 | 
3 | CCCCC/C=C\C/C=C\C/C=C\C/C=C\CCCC(=O)N(C)CCO | > 10000 | Ki (Cannabinoid receptor 1 [3]): 5240 nM; Ki (Cannabinoid receptor 1 [4]): 4980 nM
4 | CCCCC/C=C\C/C=C\C/C=C\C/C=C\CCCC(=O)NC(C)(C)C | 139 | 
5 | CCCCC/C=C\C/C=C\C/C=C\C/C=C\CCCC(=O)N[C@@H](C)CC | 377 | 
6 | CCCCC/C=C\C/C=C\C/C=C\C/C=C\CCCC(=O)NCCCC | 236 | Ki (Cannabinoid receptor 1 [1]): 30 nM
7 | CCCCC/C=C\C/C=C\C/C=C\C/C=C\CCCC(=O)N(C)C | > 1000 | 
8 | CCCCC/C=C\C/C=C\C/C=C\C/C=C\CCCC(=O)NC | 60 | 
9 | CCCCC/C=C\C/C=C\C/C=C\C/C=C\CCCC(=O)N(CC)CC | > 1000 | 
10 | CC/C=C/C/C=C\C/C=C\C/C=C\CCCCC(=O)NCCO | > 1000 | 
11 | CCCCC/C=C\C/C=C\C/C=C\C/C=C\CCCC(=O)N(CCC)CCO | > 10000 | 
12 | CCCCC/C=C\C/C=C\C/C=C\C/C=C\CCC(C)C(=O)NCCO (configuration not stated) |  | Ki (Cannabinoid receptor 1 [5]): 53 nM; Ki (Cannabinoid receptor 1 [6]): 53 nM
13 | CCCCC/C=C\C/C=C\C/C=C\C/C=C\CCCC(=O)NCCC(C)C | 575 | Ki (Cannabinoid receptor 1 [7]): 1860 nM
14 | CCCCC/C=C\C/C=C\C/C=C\C/C=C\CCC(C)C(=O)NCCC (configuration not stated) | 7.4 | 
15 | CCCCC/C=C\C/C=C\C/C=C\C/C=C\CCCC(=O)NCCN(CC)CC | > 1000 | 
16 | CCCCC/C=C\C/C=C\C/C=C\C/C=C\CCCC(=O)NCCOP(=O)(O)O | 191 | 
17 | CCCCC/C=C\C/C=C\C/C=C\C/C=C\CCCC(=O)NC(C)(C)CC | 447 | 
18 | CC/C=C/C/C=C\C/C=C\CCCCCCCCCC(=O)NCCO | > 10000 | 
19 | CC/C=C/C/C=C\C/C=C\CCCCCCCC(=O)NCCO |  | Ki (Cannabinoid receptor 1 [2]): Not Active
20 | CCCCC/C=C\C/C=C\C/C=C\C/C=C\CCC(C)(C)C(=O)NCCC | 6.9 | 
21 | CCCCCC#CCC#CCC#CCC#CCCCC(=O)NCCO |  | Ki (Cannabinoid receptor 1 [2]): Not Active
22 | CCCCCCCC/C=C\CCCCCCCCCC(=O)NCCO | > 1000 | Ki (Cannabinoid receptor 1 [8]): > 10000 nM
23 | CCCCC/C=C\C/C=C\C/C=C\C/C=C\CCCC(=O)NC(CO)C(=O)O (configuration not stated) | > 10000 | 

Row | Compound | Ki (Cannabinoid receptor 1 [2]; read-out: Ki) [nM] | further results
24 | CCCCC/C=C\C/C=C\C/C=C\C/C=C\CCC(C)C(=O)NC(C)C (configuration not stated) | 8.4 | 
25 | CC/C=C/C/C=C\C/C=C\C/C=C\C/C=C\C/C=C/CCC(=O)NCCO |  | Ki (Cannabinoid receptor 1 [9]): 12200 nM
26 | CC/C=C/C/C=C\C/C=C\C/C=C\C/C=C/CCCC(=O)NCCO | 162 | Ki (Cannabinoid receptor 1 [8]): 1470 nM
27 | CCCCC/C=C\C/C=C\C/C=C\C/C=C\CCCC(=O)N(CC)CCO | > 10000 | 
28 | CCCCC/C=C\C/C=C\C/C=C\C/C=C\CCCC(=O)NC(C)(C)CO | 162 | 
29 | CCCCC/C=C\C/C=C\C/C=C\C/C=C\CCCC(=O)NC(C)C | 13.6 | 
30 | CCCCC/C=C\C/C=C\C/C=C\C/C=C\CCC(C)(C)C(=O)N[C@H](C)CO | 31.1 | 
31 | CCCCC/C=C\C/C=C\C/C=C\C/C=C\CCC(C)(C)C(=O)NC[C@H](C)O | 46.6 | 
32 | CCCCC/C=C\C/C=C\C/C=C\C/C=C\CCC(C)(C)C(=O)N[C@@H](C)CO | 191 | 
33 | CCCCC/C=C\C/C=C\C/C=C\C/C=C\CCCC(=O)NO | > 1000 | 
34 | CCCCC/C=C\C/C=C\C/C=C\C/C=C\CCCC(=O)NCCCO |  | Ki (Cannabinoid receptor 1 [9]): 364 nM; Ki (Cannabinoid receptor 1 [1]): 13 nM; Ki (Cannabinoid receptor 1 [7]): 189 nM
35 | CCCCC/C=C\C/C=C\C/C=C\C/C=C\CCCC(=O)NCCCCC | > 1000 | 
36 | CCCCC/C=C\C/C=C\C/C=C\C/C=C\CCCC(=O)N[C@H](C)CC | 240 | 
37 | CCCCC/C=C\C/C=C\C/C=C\C/C=C\CCCC(=O)NC(C)C(O)c1ccccc1 (configuration not stated) | > 1000 | 
38 | CCCCC/C=C\C/C=C\C/C=C\C/C=C\CCC(C)(C)C(=O)NCCO | 25.5 | Ki (Cannabinoid receptor 1 [1]): 41 nM; Ki (Cannabinoid receptor 1 [8]): 47 nM; Ki (Cannabinoid receptor 1 [5]): 47 nM
39 | CCCCC/C=C\C/C=C\C/C=C\C/C=C\CCC(C)(C)C(=O)NC(C)C | 7.2 | 
40 | CCCCC/C=C\C/C=C\C/C=C\C/C=C\CCCC(=O)NCCC | 11.7 | Ki (Cannabinoid receptor 1 [1]): 7.3 nM
41 | CCCCC/C=C\C/C=C\C/C=C\C/C=C\CCCC(=O)NCCOC | 85.2 | Ki (Cannabinoid receptor 1 [1]): 650 nM; Ki (Cannabinoid receptor 1 [7]): 1820 nM
42 | CCCCC/C=C\C/C=C\CCCCCCCC(=O)NCCO (stereo in doubt; 37) [LINOLEOYLETHANOLAMIDE] |  | Ki (Cannabinoid receptor 1 [9]): > 41400 nM
43 | CCCCC/C=C\C/C=C\C/C=C\C/C=C\CCCC(N)=O [ARACHIDONAMIDE] | > 1000 | Ki (Cannabinoid receptor 1 [9]): 9600 nM
44 | CCCCC/C=C\C/C=C\C/C=C\C/C=C\CCCC(=O)NCC(=O)O [ARACHIDONOYL GLYCINE] | > 10000 | 
45 | CCCCCCCCCCCCCCCC(=O)NCCO [PALMIDROL] |  | Ki (Cannabinoid receptor 1 [2]): Not Active; Ki (Cannabinoid receptor 1 [10]): Not Active
